Measured values reported in ChEMBL document CHEMBL3085761, “Synthesis, anticonvulsant and anti-inflammatory studies of new 1,4-dihydropyridin-4-yl-phenoxyacetohydrazones” (Eur J Med Chem, 2013).

Columns and labels:
Assay type in all cases: functional
Rattus norvegicus [1] = test: Antiinflammatory activity in Wistar rat assessed as inhibition of carrageenan-induced paw edema at 20 mg/kg administered 30 mins prior to carrageenan-challenge measured after 3 hrs by plethysmographic analysis relative to control
Procedure, shortened: (§1)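 Male or female Wistar rats (100–150 g), five per group, fasted overnight; 20 mg/kg given by stomach tube in 5 mL water. 30 min later 0.05 mL 1% carrageenan s.c. into left hind paw plantar side; paw volume by mercury plethysmography at 0, 30, 60, 120, 180 min; percent inhibition versus control, one-way ANOVA with Dunnett's test.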

Rattus norvegicus [2] = test: Antiinflammatory activity in Wistar rat assessed as inhibition of carrageenan-induced paw edema at 20 mg/kg administered 30 mins prior to carrageenan-challenge measured after 1 hr by plethysmographic analysis relative to control; procedure, shortened: as §1
Rattus norvegicus [3] = test: Antiinflammatory activity in Wistar rat assessed as inhibition of carrageenan-induced paw edema at 20 mg/kg administered 30 mins prior to carrageenan-challenge measured after 30 mins by plethysmographic analysis relative to control; procedure, shortened: as §1
Rattus norvegicus [4] = test: Antiinflammatory activity in Wistar rat assessed as inhibition of carrageenan-induced paw edema at 20 mg/kg administered 30 mins prior to carrageenan-challenge measured after 2 hrs by plethysmographic analysis relative to control; procedure, shortened: as §1
Mus musculus [5] = test: Anticonvulsant activity in ip dosed mouse assessed as protection against maximal electroshock-induced epileptic seizures after 4 hrs; details: read-out: MED
Procedure, shortened: (§2)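 Mice (20–40 g), groups of six to ten; i.p. doses 30, 100 and 300 mg/kg; tested at 0.5 and 4 h. Stimulus 50 mA, 60 Hz, 0.2 s via corneal electrodes primed with anaesthetic electrolyte; abolition of hindlimb tonic extension scored as protection. Value is the minimal dose protecting at least 50% of animals.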

Mus musculus [6] = test: Anticonvulsant activity in ip dosed mouse assessed as protection against maximal electroshock-induced epileptic seizures after 0.5 hrs; details: read-out: MED; procedure, shortened: as §2

## O=C(O)Cc1ccccc1Nc1c(Cl)cccc1Cl [DICLOFENAC SODIUM]
Rattus norvegicus [1]
  inhibition in vivo at 20 mg/kg: 65.3%
Rattus norvegicus [2]
  inhibition in vivo at 20 mg/kg: 41%
Rattus norvegicus [3]
  inhibition in vivo at 20 mg/kg: 16.7%
Rattus norvegicus [4]
  inhibition in vivo at 20 mg/kg: 61.1%

## O=C1NC(=O)C(c2ccccc2)(c2ccccc2)N1 [PHENYTOIN]
Mus musculus [5]
  minimal effective dose: 30 mg/kg
Mus musculus [6]
  minimal effective dose: 30 mg/kg
